# Source: ChEMBL document CHEMBL2176974, “A bactericidal guanidinomethyl biaryl that alters the dynamics of bacterial FtsZ polymerization” (J Med Chem, 2012)
# The source made the active and inactive calls. No cut-off for these calls is given here.
# Key:
# [1] = target: Tubulin beta chain (Sus scrofa) (UniProt P02554); experiment: Stimulation of MAP-rich pig beta-tubulin polymerization at 25 ug/mL by microtiter plate-based light scattering assay
# In short: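 MAP-rich porcine tubulin (70% β-tubulin, 30% MAPs) at 2 mg/mL with 1 mM GTP. Buffer was 80 mM PIPES·NaOH pH 7.0, 2 mM MgCl₂, 1 mM EGTA. Light scattering was followed as A340 continuously at 37 °C for 60 min, against a DMSO vehicle.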
# [2] = target: T1, Cell division protein FtsZ (Escherichia coli K-12) (UniProt P0A9A6); experiment: Stimulation of Escherichia coli FtsZ self-polymerization at 40 ug/mL by microtiter plate-based light scattering assay
# T1 sequence (whole entry): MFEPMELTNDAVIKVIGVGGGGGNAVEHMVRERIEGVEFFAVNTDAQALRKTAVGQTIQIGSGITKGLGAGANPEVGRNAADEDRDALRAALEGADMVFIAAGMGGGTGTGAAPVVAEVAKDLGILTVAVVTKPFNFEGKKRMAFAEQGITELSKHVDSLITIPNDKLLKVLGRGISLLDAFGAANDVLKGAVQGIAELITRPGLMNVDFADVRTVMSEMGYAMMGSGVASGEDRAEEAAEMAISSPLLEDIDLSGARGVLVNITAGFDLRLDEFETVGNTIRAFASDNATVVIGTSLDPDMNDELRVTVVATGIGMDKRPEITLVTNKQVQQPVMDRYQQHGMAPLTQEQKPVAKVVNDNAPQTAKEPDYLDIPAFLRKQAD
# Escherichia coli [3] = experiment: Antimicrobial activity against Escherichia coli W4573 incubated for 24 hrs by broth microdilution method; type: functional; settings: W4573, 24 h
# In short: (§1)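 CLSI broth microdilution. Log-phase bacteria at 10⁵ CFU/mL were exposed to 2-fold serial dilutions (64 to 0.016 μg/mL) in cation-adjusted Mueller-Hinton broth, 5% defibrinated sheep blood added for Streptococcus. Incubated aerobically 24 h at 37 °C. Growth read as OD600; MIC taken as the lowest concentration giving 90% growth inhibition.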
# Escherichia coli [4] = experiment: Antimicrobial activity against ESBL producing Escherichia coli ATCC BAA-201 expressing TEM3 lactamase incubated for 24 hrs by broth microdilution method; type: functional; settings: ATCC BAA-201, 24 h; in short: as §1
# Escherichia coli [5] = experiment: Antimicrobial activity against Escherichia coli N43 expressing AcrAB efflux pump mutant incubated for 24 hrs by broth microdilution method; type: functional; settings: N43, 24 h
# Staphylococcus aureus [6] = experiment: microbe, parasite or virus in culture; type: functional; settings: 8325-4, 24 h
# Enterococcus faecalis [7] = experiment: microbe, parasite or virus in culture; type: functional; settings: ATCC 19433, 24 h
# Enterococcus faecalis [8] = experiment: Stimulation of Enterococcus faecalis FtsZ self-polymerization at 40 ug/mL by microtiter plate-based light scattering assay
# In short: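 Purified E. faecalis FtsZ (10 μM) mixed with compound (0–40 μg/mL) and 1 mM GTP in 50 mM Tris-HCl pH 7.4, 50 mM KCl, 2 mM magnesium acetate, 10 mM CaCl2. Polymerization followed continuously as light scattering (A340) at 25 °C over 400 min.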
# Enterococcus faecalis [9] = experiment: microbe, parasite or virus in culture; type: functional; settings: ATCC 51575, 24 h
# Escherichia coli [10] = experiment: Potency index, ratio of MBC to MIC for Escherichia coli W4573; type: functional
# In short: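 MBC/MIC ratio. MIC: CLSI broth microdilution, 10⁵ CFU/mL in CAMH broth, 24 h at 37 °C, OD600, 90% inhibition. MBC: well aliquots plated on tryptic soy agar, counted after 24 h, 3-log CFU reduction. Ratio 1–2 read as bactericidal, ≥8 as bacteriostatic.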
# Escherichia coli [11] = experiment: Antimicrobial activity against Escherichia coli W4573 incubated for 24 hrs in broth followed by colony transfer to tryptic soy agar for further 24 hrs incubation; type: functional; settings: W4573, 24 h
# In short: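 MBC: broth microdilution as for MIC (10⁵ CFU/mL, CAMH broth, 24 h, 37 °C). Aliquots from wells were then plated on tryptic soy agar and colonies counted after 24 h. MBC taken as the lowest concentration giving a 3-log CFU reduction.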
# Staphylococcus aureus [12] = experiment: Antimicrobial activity against methicillin-resistant Staphylococcus aureus Mu3 incubated for 24 hrs by broth microdilution method; type: functional; settings: Mu3, 24 h
# Staphylococcus aureus [13] = experiment: microbe, parasite or virus in culture; type: functional; settings: ATCC 33591, 24 h
# [14] = target: T2, Cell division protein FtsZ (Staphylococcus aureus) (UniProt P0A031); experiment: Stimulation of Staphylococcus aureus FtsZ self-polymerization at 40 ug/mL by microtiter plate-based light scattering assay
# T2 sequence (whole entry): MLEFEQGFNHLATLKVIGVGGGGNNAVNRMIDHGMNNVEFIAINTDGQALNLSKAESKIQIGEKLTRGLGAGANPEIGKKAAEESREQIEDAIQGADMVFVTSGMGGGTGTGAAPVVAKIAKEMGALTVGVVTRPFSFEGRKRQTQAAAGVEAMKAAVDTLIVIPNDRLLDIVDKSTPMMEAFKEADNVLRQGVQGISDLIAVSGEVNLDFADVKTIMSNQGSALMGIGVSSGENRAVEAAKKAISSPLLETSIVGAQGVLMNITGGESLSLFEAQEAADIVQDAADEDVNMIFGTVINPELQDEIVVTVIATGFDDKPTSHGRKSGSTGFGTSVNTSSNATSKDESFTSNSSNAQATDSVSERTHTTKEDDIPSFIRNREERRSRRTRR
# Staphylococcus aureus [15] = experiment: microbe, parasite or virus in culture; type: functional; settings: ATCC 49951, 24 h
# Staphylococcus aureus [16] = experiment: microbe, parasite or virus in culture; type: functional; settings: 8325-4, 24 h; remark: listed apart in the source
# [17] = target: T3, Cell division protein FtsZ (Staphylococcus aureus, UniProt P0A031); experiment: Binding affinity to Staphylococcus aureus FtsZ expressed in Escherichia coli BL21 (DE3) at 25 degC by fluorescence anisotropy assay
# T3 sequence (P0A031 whole entry): T2 sequence (whole entry)
# In short: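 Intrinsic compound fluorescence anisotropy. Compound at 5 μM was titrated with 0–25 μM FtsZ in 50 mM Tris·HCl pH 7.4, 50 mM KCl, 2 mM magnesium acetate. Samples were incubated 5 min at 25 °C, excited at 245 nm with emission at 318 nm, and G-corrected. Runs were in triplicate and averaged. Kd was obtained by nonlinear least-squares fit. SaFtsZ was expressed in E. coli BL21(DE3) and purified by ammonium sulfate, MonoQ and Superdex-200.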
# [18] = target: T4, Cell division protein FtsZ (Escherichia coli K-12, UniProt P0A9A6); experiment: Binding affinity to Escherichia coli FtsZ at 25 degC by fluorescence anisotropy assay
# T4 sequence (P0A9A6 whole entry): T1 sequence (whole entry)
# [19] = Binding affinity to Enterococcus faecalis FtsZ at 25 degC by fluorescence anisotropy assay
# Sequence of Tubulin beta chain (Sus scrofa) (P02554 whole entry): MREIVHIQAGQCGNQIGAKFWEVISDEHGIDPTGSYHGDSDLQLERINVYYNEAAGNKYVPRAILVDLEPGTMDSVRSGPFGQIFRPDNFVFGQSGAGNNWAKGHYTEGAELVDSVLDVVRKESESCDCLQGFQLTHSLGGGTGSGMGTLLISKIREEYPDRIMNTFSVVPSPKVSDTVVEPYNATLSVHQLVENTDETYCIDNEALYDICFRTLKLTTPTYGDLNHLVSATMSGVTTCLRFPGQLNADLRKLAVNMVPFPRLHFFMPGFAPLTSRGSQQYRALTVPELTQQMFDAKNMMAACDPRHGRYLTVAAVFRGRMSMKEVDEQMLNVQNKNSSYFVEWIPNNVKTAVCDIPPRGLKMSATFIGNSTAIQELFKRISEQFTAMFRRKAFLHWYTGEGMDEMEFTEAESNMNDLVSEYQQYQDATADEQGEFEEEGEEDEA
compound,measurement,setting,value
CC(=O)O[C@H]1C(=O)[C@@]2(C)[C@H]([C@H](OC(=O)c3ccccc3)[C@]3(O)C[C@H](OC(=O)[C@H](O)[C@@H](NC(=O)c4ccccc4)c4ccccc4)C(C)=C1C3(C)C)[C@]1(OC(C)=O)CO[C@@H]1C[C@@H]2O,Activity,[1],Active
CC1(C)S[C@@H]2[C@H](NC(=O)[C@H](N)c3ccccc3)C(=O)N2[C@H]1C(=O)[O-].[Na+] [AMPICILLIN SODIUM],Activity,[2],inactive
same,MIC,Escherichia coli [3],4 µg/mL
same,MIC,Escherichia coli [4],> 64 µg/mL
NCC[C@H](O)C(=O)N[C@@H]1C[C@H](N)[C@@H](O[C@H]2O[C@H](CN)[C@@H](O)[C@H](O)[C@H]2O)[C@H](O)[C@H]1O[C@H]1O[C@H](CO)[C@@H](O)[C@H](N)[C@H]1O.O=S(=O)(O)O,MIC,Escherichia coli [3],2 µg/mL
same,MIC,Escherichia coli [4],> 64 µg/mL
same,MIC,Escherichia coli [5],1 µg/mL
CN[C@H](CC(C)C)C(=O)N[C@H]1C(=O)N[C@@H](CC(N)=O)C(=O)N[C@H]2C(=O)N[C@H]3C(=O)N[C@H](C(=O)N[C@H](C(=O)O)c4cc(O)cc(O)c4-c4cc3ccc4O)[C@H](O)c3ccc(c(Cl)c3)Oc3cc2cc(c3O[C@@H]2O[C@H](CO)[C@@H](O)[C@H](O)[C@H]2O[C@H]2C[C@](C)(N)[C@H](O)[C@H](C)O2)Oc2ccc(cc2Cl)[C@H]1O.Cl [VANCOMYCIN HYDROCHLORIDE],MBC,Staphylococcus aureus [6],1 µg/mL
same,MIC,Enterococcus faecalis [7],1 µg/mL
same,Activity,Enterococcus faecalis [8],inactive
same,MIC,Enterococcus faecalis [9],> 64 µg/mL
NC[C@@H]1O[C@H](O[C@H]2[C@@H](O)[C@H](O[C@@H]3[C@@H](O)[C@H](N)C[C@H](N)[C@H]3O[C@H]3O[C@H](CN)[C@@H](O)[C@H](O)[C@H]3N)O[C@@H]2CO)[C@H](N)[C@@H](O)[C@@H]1O.O.O=S(=O)(O)O [NEOMYCIN TRISULFATE HYDRATE],Ratio,Escherichia coli [10],2
same,MIC,Escherichia coli [3],1 µg/mL
same,MBC,Escherichia coli [11],2 µg/mL
CCC[C@@H]1C[C@@H](C(=O)N[C@@H]([C@H]2O[C@H](SC)[C@H](O)[C@@H](O)[C@H]2O)[C@H](C)Cl)N(C)C1.Cl [CLINDAMYCIN HYDROCHLORIDE],MIC,Staphylococcus aureus [12],> 64 µg/mL
same,MIC,Enterococcus faecalis [7],2 µg/mL
same,MIC,Staphylococcus aureus [13],> 64 µg/mL
same,Activity,[14],inactive
same,MIC,Staphylococcus aureus [15],0.063 µg/mL
same,MIC,Staphylococcus aureus [16],0.031 µg/mL
same,MIC,Enterococcus faecalis [9],> 64 µg/mL
CC(C)(C)c1ccc(-c2ccnc(CNC(=N)N)c2)cc1,Activity,[2],inactive
same,MIC,Escherichia coli [3],64 µg/mL
same,MIC,Staphylococcus aureus [12],8 µg/mL
same,MIC,Enterococcus faecalis [7],32 µg/mL
same,Activity,Enterococcus faecalis [8],inactive
same,Kd,[17],Not Active
same,MIC,Staphylococcus aureus [13],16 µg/mL
same,MIC,Escherichia coli [4],64 µg/mL
same,Activity,[14],inactive
same,MIC,Staphylococcus aureus [15],8 µg/mL
same,Kd,[18],Not Active
same,MIC,Escherichia coli [5],8 µg/mL
same,MIC,Staphylococcus aureus [16],8 µg/mL
same,MIC,Enterococcus faecalis [9],64 µg/mL
same,Kd,[19],Not Active
